Reference: ChEMBL document CHEMBL3352630, “Sequestered fulvinol-related polyacetylenes in Peltodoris atromaculata” (J Nat Prod, 2014)

Columns and labels:
MCF7 = assay: Growth inhibition of human MCF7 cells after 72 hrs by MTT assay; type: functional, cell-based; conditions: MCF7, 72 h
Procedure, shortened: (§1)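 Human cancer cells (carcinoma: A549, MCF-7, PC-3; glioma: Hs683, U373; melanoma: SK-MEL-28) were cultured with the test compound for 72 h. Growth was read by MTT colorimetric assay, and the IC50 for in vitro growth inhibition is given in μM. Etoposide was run alongside as the reference agent.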

[1] = Growth inhibition of human PC3 cells after 72 hrs by MTT assay; type: functional, cell-based; conditions: PC-3, 72 h; procedure, shortened: as §1
[2] = Growth inhibition of human U373 cells after 72 hrs by MTT assay; type: functional, cell-based, U-373MG ATCC; conditions: U373 MG; procedure, shortened: as §1
[3] = Growth inhibition of human Hs683 cells after 72 hrs by MTT assay; type: functional, cell-based; conditions: Hs 683, 72 h; procedure, shortened: as §1
SK-MEL-28 = assay: Growth inhibition of human SK-MEL-28 cells after 72 hrs by MTT assay; type: functional, cell-based; conditions: SK-MEL-28, 72 h; procedure, shortened: as §1
A549 = assay: Growth inhibition of human A549 cells after 72 hrs by MTT assay; type: functional, cell-based; conditions: A549, 72 h; procedure, shortened: as §1

Row | IC50 (MCF7) | IC50 (SK-MEL-28) | IC50 (A549) | SMILES | IC50 [1] | IC50 [2] | IC50 [3]
1 | 82 µM | > 100 µM | 37 µM | C#CC(=O)/C=C/CCCCCCCCC/C=C\CCCC/C=C\CCCC/C=C\CCCCCCCCCCCCC/C=C/C(=O)C#C | 86 µM | > 100 µM | > 100 µM
2 | 15 µM | 3 µM | 31 µM | C#C[C@@H](O)/C=C/CCCCCCCCCCCCC/C=C\CCCC/C=C\CCCC/C=C\C/C=C\CCCCCC(O)/C=C/[C@H](O)C#C (some centres undefined) | 32 µM | 15 µM | 23 µM
3 | 23 µM | 11 µM | 28 µM | C#C[C@@H](O)/C=C/CCCCCCCCC/C=C\CCCC/C=C\CCCC/C=C\CCCCCCCCCCCCC/C=C/[C@H](O)C#C | 18 µM | 19 µM | 36 µM
4 | 17 µM | 1 µM | 0.1 µM | COc1cc([C@@H]2c3cc4c(cc3[C@@H](O[C@@H]3O[C@@H]5CO[C@@H](C)O[C@H]5[C@H](O)[C@H]3O)[C@H]3COC(=O)[C@H]23)OCO4)cc(OC)c1O [ETOPOSIDE] | 2 µM | 7 µM | 1 µM
